tested on: Trypanosoma brucei; assay: Percentage of activity against Trypanosoma brucei at 12.5 uM; assay type: functional; conditions: not given
Outline: (§1)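 Bloodstream-form T. brucei in HMI-9 medium, 10 000 parasites/well, exposed to 12.5, 6.25, 3.13 and 1.56 µM drug for 4 days. Read-out is % inhibition of parasite multiplication. Macrophage toxicity judged on mouse primary peritoneal macrophages.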

Structure (SMILES)	Inhibition of parasite multiplication
COc1ccc2nc3cc(Cl)ccc3c(NCCN(CCNc3c4ccc(Cl)cc4nc4ccc(OC)cc34)C(=O)C(C)NC(=O)OC(C)(C)C)c2c1 (centres undefined)	100%
COc1ccc2nc3cc(Cl)ccc3c(NCCCN(CCCNc3c4ccc(Cl)cc4nc4ccc(OC)cc34)C(=O)C(CC(=O)OCC3c4ccccc4-c4ccccc43)NC(=O)OC(C)(C)C)c2c1 (centres undefined)	100%

tested on: Leishmania infantum; assay: Percentage of activity against Leishmania infantum 6.25 uM; assay type: functional; conditions: not given
Outline: (§2)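 Starch-stimulated mouse peritoneal macrophages, 30 000/well, infected after 24 h with spleen-derived L. infantum amastigotes (10:1) together with 2-fold drug dilutions (12.5–1.56 µM). Incubated 7 days at 37 °C, 5% CO2. Wright-stained slides scored microscopically as % reduction of total parasite load or of infected macrophages. Uninfected treated cultures judged microscopically for macrophage toxicity.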

Structure (SMILES)	Antileishmanial activity (% reduction of parasite load)
COc1ccc2nc3cc(Cl)ccc3c(NCCN(CCNc3c4ccc(Cl)cc4nc4ccc(OC)cc34)C(=O)C(C)NC(=O)OC(C)(C)C)c2c1 (centres undefined)	60%
COc1ccc2nc3cc(Cl)ccc3c(NCCCN(CCCNc3c4ccc(Cl)cc4nc4ccc(OC)cc34)C(=O)C(CC(=O)OCC3c4ccccc4-c4ccccc43)NC(=O)OC(C)(C)C)c2c1 (centres undefined)	0%

tested on: Trypanosoma cruzi; assay: Percentage of activity against Trypanosoma cruzi at 1.56 uM; assay type: functional; conditions: not given
Outline: (§3)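 Mouse peritoneal macrophages, 30 000/well, infected after 24 h with about 100 000 T. cruzi trypomastigotes per well plus 2-fold drug dilutions (12.5–1.56 µM). Incubated 4 days at 37 °C, 5% CO2. Methanol-fixed, Giemsa-stained and scored microscopically as % reduction of total parasite load (free trypomastigotes plus intracellular amastigotes) versus untreated controls.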

Structure (SMILES)	Parasite load reduction
COc1ccc2nc3cc(Cl)ccc3c(NCCN(CCNc3c4ccc(Cl)cc4nc4ccc(OC)cc34)C(=O)C(C)NC(=O)OC(C)(C)C)c2c1 (centres undefined)	0%
COc1ccc2nc3cc(Cl)ccc3c(NCCCN(CCCNc3c4ccc(Cl)cc4nc4ccc(OC)cc34)C(=O)C(CC(=O)OCC3c4ccccc4-c4ccccc43)NC(=O)OC(C)(C)C)c2c1 (centres undefined)	0%

tested on: Plasmodium falciparum; assay: In vitro sensitivity for Plasmodium falciparum FcB1R; assay type: functional, organism-based; conditions: not given
Outline: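 Asynchronous P. falciparum cultures in human erythrocytes (0.5% parasitemia, 1% haematocrit) exposed to serially diluted drug for 24 h at 37 °C. [3H]hypoxanthine (0.5 µCi/well) then added for a further 24 h. Uptake compared with drug-free controls on the same plate. IC50 taken from the concentration–response curve, averaged over independent experiments. DMSO ≤0.1%.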

Structure (SMILES)	IC50
COc1ccc2nc3cc(Cl)ccc3c(NCCN(CCNc3c4ccc(Cl)cc4nc4ccc(OC)cc34)C(=O)C(C)NC(=O)OC(C)(C)C)c2c1 (centres undefined)	109 nM
COc1ccc2nc3cc(Cl)ccc3c(NCCCN(CCCNc3c4ccc(Cl)cc4nc4ccc(OC)cc34)C(=O)C(CC(=O)OCC3c4ccccc4-c4ccccc43)NC(=O)OC(C)(C)C)c2c1 (centres undefined)	230 nM

tested on: Trypanosoma cruzi; assay: Percentage of activity against Trypanosoma cruzi at 12.5 uM; assay type: functional; conditions: not given; outline: as §3

Structure (SMILES)	T. cruzi parasite load reduction
COc1ccc2nc3cc(Cl)ccc3c(NCCN(CCNc3c4ccc(Cl)cc4nc4ccc(OC)cc34)C(=O)C(C)NC(=O)OC(C)(C)C)c2c1 (centres undefined)	60%
COc1ccc2nc3cc(Cl)ccc3c(NCCCN(CCCNc3c4ccc(Cl)cc4nc4ccc(OC)cc34)C(=O)C(CC(=O)OCC3c4ccccc4-c4ccccc43)NC(=O)OC(C)(C)C)c2c1 (centres undefined)	40%

tested on: Trypanosoma cruzi; assay: Percentage of activity against Trypanosoma cruzi at 6.25 uM Concentration; assay type: functional; conditions: not given; outline: as §3

Structure (SMILES)	Reduction of T. cruzi parasite load
COc1ccc2nc3cc(Cl)ccc3c(NCCN(CCNc3c4ccc(Cl)cc4nc4ccc(OC)cc34)C(=O)C(C)NC(=O)OC(C)(C)C)c2c1 (centres undefined)	40%
COc1ccc2nc3cc(Cl)ccc3c(NCCCN(CCCNc3c4ccc(Cl)cc4nc4ccc(OC)cc34)C(=O)C(CC(=O)OCC3c4ccccc4-c4ccccc43)NC(=O)OC(C)(C)C)c2c1 (centres undefined)	0%

tested on: Leishmania infantum; assay: Percentage of activity against Leishmania infantum at 1.56 uM; assay type: functional; conditions: not given; outline: as §2

Structure (SMILES)	Antileishmanial activity (% reduction of parasite load)
COc1ccc2nc3cc(Cl)ccc3c(NCCN(CCNc3c4ccc(Cl)cc4nc4ccc(OC)cc34)C(=O)C(C)NC(=O)OC(C)(C)C)c2c1 (centres undefined)	0%
COc1ccc2nc3cc(Cl)ccc3c(NCCCN(CCCNc3c4ccc(Cl)cc4nc4ccc(OC)cc34)C(=O)C(CC(=O)OCC3c4ccccc4-c4ccccc43)NC(=O)OC(C)(C)C)c2c1 (centres undefined)	0%

tested on: Trypanosoma brucei; assay: Percentage of activity against Trypanosoma brucei at 1.56 uM; assay type: functional; conditions: not given; outline: as §1

Structure (SMILES)	Percent inhibition of parasite multiplication
COc1ccc2nc3cc(Cl)ccc3c(NCCN(CCNc3c4ccc(Cl)cc4nc4ccc(OC)cc34)C(=O)C(C)NC(=O)OC(C)(C)C)c2c1 (centres undefined)	99%
COc1ccc2nc3cc(Cl)ccc3c(NCCCN(CCCNc3c4ccc(Cl)cc4nc4ccc(OC)cc34)C(=O)C(CC(=O)OCC3c4ccccc4-c4ccccc43)NC(=O)OC(C)(C)C)c2c1 (centres undefined)	100%

tested on: Leishmania infantum; assay: In Vitro evaluation for the percentage of activity towards Leishmania infantum at 12.5 uM Concentration; assay type: functional; conditions: not given; outline: as §2

Structure (SMILES)	Percent inhibition of Leishmania infantum
COc1ccc2nc3cc(Cl)ccc3c(NCCN(CCNc3c4ccc(Cl)cc4nc4ccc(OC)cc34)C(=O)C(C)NC(=O)OC(C)(C)C)c2c1 (centres undefined)	90%
COc1ccc2nc3cc(Cl)ccc3c(NCCCN(CCCNc3c4ccc(Cl)cc4nc4ccc(OC)cc34)C(=O)C(CC(=O)OCC3c4ccccc4-c4ccccc43)NC(=O)OC(C)(C)C)c2c1 (centres undefined)	20%

tested on: Trypanosoma cruzi; assay: Percentage of activity against Trypanosoma cruzi at 3.13 uM; assay type: functional; conditions: not given; outline: as §3

Structure (SMILES)	Reduction of T. cruzi parasite load
COc1ccc2nc3cc(Cl)ccc3c(NCCN(CCNc3c4ccc(Cl)cc4nc4ccc(OC)cc34)C(=O)C(C)NC(=O)OC(C)(C)C)c2c1 (centres undefined)	0%
COc1ccc2nc3cc(Cl)ccc3c(NCCCN(CCCNc3c4ccc(Cl)cc4nc4ccc(OC)cc34)C(=O)C(CC(=O)OCC3c4ccccc4-c4ccccc43)NC(=O)OC(C)(C)C)c2c1 (centres undefined)	0%

tested on: Leishmania infantum; assay: Percentage of activity against Leishmania infantum at 3.13 uM; assay type: functional; conditions: not given; outline: as §2

Structure (SMILES)	Percent antileishmanial activity (reduction of parasite load)
COc1ccc2nc3cc(Cl)ccc3c(NCCN(CCNc3c4ccc(Cl)cc4nc4ccc(OC)cc34)C(=O)C(C)NC(=O)OC(C)(C)C)c2c1 (centres undefined)	20%
COc1ccc2nc3cc(Cl)ccc3c(NCCCN(CCCNc3c4ccc(Cl)cc4nc4ccc(OC)cc34)C(=O)C(CC(=O)OCC3c4ccccc4-c4ccccc43)NC(=O)OC(C)(C)C)c2c1 (centres undefined)	0%

tested on: MRC5; assay: Cytotoxicity on MRC-5 cells at 25 uM; assay type: functional; conditions: Homo sapiens
Outline: (§4)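 MRC-5 human diploid embryonic lung cells seeded at 5 000/well, washed after 24 h, then given 2-fold drug dilutions (25, 12.5, 6.25, 3.13 µM) in RPMI + 5% FCS, final DMSO below 0.5%. Incubated 7 days at 37 °C, 5% CO2. MTT colorimetric read-out, scored as % reduction of absorbance at 540 nm versus untreated controls.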

Structure (SMILES)	cytotoxicity at 25 µM
COc1ccc2nc3cc(Cl)ccc3c(NCCN(CCNc3c4ccc(Cl)cc4nc4ccc(OC)cc34)C(=O)C(C)NC(=O)OC(C)(C)C)c2c1 (centres undefined)	100%
COc1ccc2nc3cc(Cl)ccc3c(NCCCN(CCCNc3c4ccc(Cl)cc4nc4ccc(OC)cc34)C(=O)C(CC(=O)OCC3c4ccccc4-c4ccccc43)NC(=O)OC(C)(C)C)c2c1 (centres undefined)	0%

tested on: Trypanosoma brucei; assay: Percentage of activity against Trypanosoma brucei at 6.25 uM; assay type: functional; conditions: not given; outline: as §1

Structure (SMILES)	Inhibition of parasite multiplication
COc1ccc2nc3cc(Cl)ccc3c(NCCN(CCNc3c4ccc(Cl)cc4nc4ccc(OC)cc34)C(=O)C(C)NC(=O)OC(C)(C)C)c2c1 (centres undefined)	100%
COc1ccc2nc3cc(Cl)ccc3c(NCCCN(CCCNc3c4ccc(Cl)cc4nc4ccc(OC)cc34)C(=O)C(CC(=O)OCC3c4ccccc4-c4ccccc43)NC(=O)OC(C)(C)C)c2c1 (centres undefined)	100%

tested on: Trypanosoma brucei; assay: Percentage of activity against Trypanosoma brucei at 3.13 uM; assay type: functional; conditions: not given; outline: as §1

Structure (SMILES)	Parasite growth inhibition
COc1ccc2nc3cc(Cl)ccc3c(NCCN(CCNc3c4ccc(Cl)cc4nc4ccc(OC)cc34)C(=O)C(C)NC(=O)OC(C)(C)C)c2c1 (centres undefined)	100%
COc1ccc2nc3cc(Cl)ccc3c(NCCCN(CCCNc3c4ccc(Cl)cc4nc4ccc(OC)cc34)C(=O)C(CC(=O)OCC3c4ccccc4-c4ccccc43)NC(=O)OC(C)(C)C)c2c1 (centres undefined)	100%

tested on: MRC5; assay: Cytotoxicity on MRC-5 cells at 12.5 uM; assay type: functional; conditions: Homo sapiens; outline: as §4

Structure (SMILES)	cytotoxicity at 12.5 µM
COc1ccc2nc3cc(Cl)ccc3c(NCCN(CCNc3c4ccc(Cl)cc4nc4ccc(OC)cc34)C(=O)C(C)NC(=O)OC(C)(C)C)c2c1 (centres undefined)	0%
COc1ccc2nc3cc(Cl)ccc3c(NCCCN(CCCNc3c4ccc(Cl)cc4nc4ccc(OC)cc34)C(=O)C(CC(=O)OCC3c4ccccc4-c4ccccc43)NC(=O)OC(C)(C)C)c2c1 (centres undefined)	0%

tested on: MRC5; assay: Cytotoxicity on MRC-5 cells at 6.25 uM; assay type: functional; conditions: Homo sapiens; outline: as §4

Structure (SMILES)	cytotoxicity at 6.25 µM
COc1ccc2nc3cc(Cl)ccc3c(NCCN(CCNc3c4ccc(Cl)cc4nc4ccc(OC)cc34)C(=O)C(C)NC(=O)OC(C)(C)C)c2c1 (centres undefined)	0%
COc1ccc2nc3cc(Cl)ccc3c(NCCCN(CCCNc3c4ccc(Cl)cc4nc4ccc(OC)cc34)C(=O)C(CC(=O)OCC3c4ccccc4-c4ccccc43)NC(=O)OC(C)(C)C)c2c1 (centres undefined)	0%

tested on: MRC5; assay: Cytotoxicity on MRC-5 cells at 3.13 uM; assay type: functional; conditions: Homo sapiens; outline: as §4

Structure (SMILES)	cytotoxicity at 3.13 µM
COc1ccc2nc3cc(Cl)ccc3c(NCCN(CCNc3c4ccc(Cl)cc4nc4ccc(OC)cc34)C(=O)C(C)NC(=O)OC(C)(C)C)c2c1 (centres undefined)	0%
COc1ccc2nc3cc(Cl)ccc3c(NCCCN(CCCNc3c4ccc(Cl)cc4nc4ccc(OC)cc34)C(=O)C(CC(=O)OCC3c4ccccc4-c4ccccc43)NC(=O)OC(C)(C)C)c2c1 (centres undefined)	0%

Reference: ChEMBL document CHEMBL1133105, “Antimalarial, antitrypanosomal, and antileishmanial activities and cytotoxicity of bis(9-amino-6-chloro-2-methoxyacridines): influence of the linker” (J Med Chem, 2000)
